SUMO HTRF inh = blocks human SUMOylation mediated by UBC9; HTRF SUMOylation assay, SAE1/SAE2 + UBC9, in vitro; inhibition, % at 35 µM; 0.36% of 290,000 active; AID 2006; in the data active = inhibition above about 50%, passing the limit was not always enough
T cell modulator = modulates CD8 T cell binding to vesicles; response (vesicle binding), % at 7 µM; 2C CD8+ T cell-vesicle binding, flow cytometry; hits give low values; 0.068% of 330,000 active;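 active = response, share of CD8 T cells binding vesicles, and their 90th percentile fluorescence all below set limits, cut at about 80% in these data, passing the limit was not always enough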;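 note: values below 100% mean blocked vesicle binding to the CD8+ T cells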
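Also added: QL9-peptide-loaded Drosophila micro-vesicles bearing Ld, ICAM-1 and B7-1; Test system: purified 2C TCR transgenic mouse naive CD8+ T cells; Measured by: cytometric PE anti-B7-1 and Alexa647 anti-CD8 signals after 1% paraformaldehyde fixation; Timing: binding step 1.5 h, 37 °C, antibody labelling 20 min, ice.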
pCIP destab = lowers stability of the mouse p/CIP coactivator protein | Q05BA5 | F442A p/CIP-EGFP cells, EGFP fluorescence, 16 h | decrease of EGFP signal, % at 10 µM | 0.01% of 290,000 active;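 active = EGFP signal decrease of at least 30% at 10 µM or well 3 SD below plate mean, unless failing retest; inactive = the rest, including hits failing retest or dose response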
Target sequence (Q05BA5 1-1403): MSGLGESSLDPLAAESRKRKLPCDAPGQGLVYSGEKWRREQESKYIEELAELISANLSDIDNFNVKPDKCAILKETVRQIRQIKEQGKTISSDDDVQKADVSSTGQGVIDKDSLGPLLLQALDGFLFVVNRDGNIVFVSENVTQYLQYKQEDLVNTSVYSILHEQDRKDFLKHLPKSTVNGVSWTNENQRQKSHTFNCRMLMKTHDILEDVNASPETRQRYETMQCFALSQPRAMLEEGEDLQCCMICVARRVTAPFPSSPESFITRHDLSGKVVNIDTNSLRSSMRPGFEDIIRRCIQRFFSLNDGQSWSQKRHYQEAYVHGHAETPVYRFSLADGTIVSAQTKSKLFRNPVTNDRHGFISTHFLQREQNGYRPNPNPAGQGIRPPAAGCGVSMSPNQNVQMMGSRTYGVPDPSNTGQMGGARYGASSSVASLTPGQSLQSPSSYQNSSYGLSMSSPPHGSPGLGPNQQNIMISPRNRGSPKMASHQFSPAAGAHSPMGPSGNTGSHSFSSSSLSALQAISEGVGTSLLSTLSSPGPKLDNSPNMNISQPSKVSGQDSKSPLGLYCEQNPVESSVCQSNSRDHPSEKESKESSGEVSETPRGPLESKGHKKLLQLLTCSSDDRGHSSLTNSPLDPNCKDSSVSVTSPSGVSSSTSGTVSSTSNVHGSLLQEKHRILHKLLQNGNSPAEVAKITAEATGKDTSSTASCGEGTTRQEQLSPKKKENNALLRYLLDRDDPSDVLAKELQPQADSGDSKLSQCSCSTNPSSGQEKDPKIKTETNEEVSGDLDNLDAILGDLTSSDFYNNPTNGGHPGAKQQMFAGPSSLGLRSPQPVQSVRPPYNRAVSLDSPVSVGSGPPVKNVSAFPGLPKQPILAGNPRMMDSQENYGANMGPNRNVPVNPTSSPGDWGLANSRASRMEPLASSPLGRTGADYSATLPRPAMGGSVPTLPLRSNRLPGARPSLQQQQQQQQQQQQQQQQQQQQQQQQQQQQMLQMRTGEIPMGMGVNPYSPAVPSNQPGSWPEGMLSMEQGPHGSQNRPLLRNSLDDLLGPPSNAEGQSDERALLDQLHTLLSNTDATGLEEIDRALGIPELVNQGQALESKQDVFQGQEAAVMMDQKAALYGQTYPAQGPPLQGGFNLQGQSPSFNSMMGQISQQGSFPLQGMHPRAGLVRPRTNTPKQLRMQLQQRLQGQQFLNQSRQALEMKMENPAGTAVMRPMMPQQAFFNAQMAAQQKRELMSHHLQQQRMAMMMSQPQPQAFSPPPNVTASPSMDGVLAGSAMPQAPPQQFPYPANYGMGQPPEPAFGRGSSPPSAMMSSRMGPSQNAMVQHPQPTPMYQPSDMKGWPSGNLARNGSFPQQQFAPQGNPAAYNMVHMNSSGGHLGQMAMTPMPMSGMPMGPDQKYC
Fh CTSL1 inh = cathepsin L1 inhibition, PFM18AAP counter-screen. recombinant F. hepatica cathepsin L1, Z-Leu-Arg-MCA fluorescence. inhibition, % at 5.96 µM. 0.49% of 300,000 active;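 active = inhibition above the mean of all tested compounds plus 3 SD, set per screening campaign, cut at about 17% in these data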
IMP-1 inhibitor = inhibitors of Pseudomonas aeruginosa IMP-1 metallo-beta-lactamase; purified IMP-1, nitrocefin hydrolysis, epi-absorbance fluorescence; inhibition, % at 5.6 µM; 0.45% of 290,000 active; AID 1556;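 active = inhibition above the mean plus 3 SD of all compounds in the same screening run, cut at about 4.5% in these data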
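Material – recombinant IMP-1 enzyme, purified · Amount – IMP-1 0.2 nM before substrate addition · Medium – HEPES buffer pH 7.1 with ZnSO4 and Brij 35 · Timing – 25 °C, 15 min preincubation, 25 min reaction · Measured by – plate fluorescence quenching by hydrolysis product, ex 480/em 530 nm · Read-out – percent enzyme inhibition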
VIM-2 inhibitor = blocks Pseudomonas aeruginosa VIM-2 metallo-beta-lactamase; purified VIM-2, nitrocefin hydrolysis, epi-absorbance fluorescence; inhibition, % at 5.6 µM; 0.89% of 290,000 active; AID 1527;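 active = inhibition above the mean of all tested compounds plus 3 SD, cutoff set per screening run, cut at about 7.5% in these data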;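 note: red hydrolysis product quenches plate fluorescence so inhibitors raise well fluorescence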
A number is an active result; - = inactive; . = not tested or not shown. Sampled rows, rich in hits. Any-hit rate of the full collection: about 1.9%.

SMILES | SUMO HTRF inh | T cell modulator | pCIP destab | Fh CTSL1 inh | IMP-1 inhibitor | VIM-2 inhibitor
CCOC(=O)c1c(-c2cccs2)csc1NC(=O)c1ccncc1 | - | - | - | - | - | -
COC(=O)CN(C#N)c1nc(NC(C)C)nc(NC(C)C)n1 | - | - | - | 69.2 | - | -
COc1ccc(-c2nc(CS(=O)(=O)CC(=O)NCCc3ccc(C)cc3)c(C)o2)cc1 | - | - | - | - | 6.2 | -
COC1=C(c2ccccc2)C(=O)c2ccccc2C1=O | - | - | - | - | - | -
O=[N+]([O-])c1ccc(N2CCN(c3ccccc3Cl)CC2)cn1 | - | - | - | 21 | - | -
N#Cc1c(-c2cccc(Br)c2)cc(-c2ccco2)[nH]c1=O | 79 | - | - | - | - | -
O=C(O)c1ccc(-c2ccco2)n1Cc1ccccc1 | - | - | - | - | 8.8 | -
O=[N+]([O-])c1ccc(N/N=C/c2ccc(O)c(O)c2O)c(S(=O)(=O)N2CCOCC2)c1 | - | . | - | . | - | -
O=C(Cn1cnc([N+](=O)[O-])n1)NC1CC1 | - | - | - | - | - | -
COc1ccc(-c2ccc3nnc(SCC(N)=O)n3n2)cc1 | - | - | - | - | - | -
COc1ccc(C(=O)c2c(C(F)(F)F)oc3c2C(=O)c2ccccc2C3=O)cc1OC | - | - | - | 31 | - | -
CCn1c(=O)c2c(nc3n2CCN3c2ccccc2)n(C)c1=O | - | - | - | - | - | -
Cn1cc(/C=C2\SC(=S)N(N3CCOCC3)C2=O)c2ccccc21 | - | - | - | - | 4.8 | -
O=C(CCc1nnc2ccc(NCc3ccco3)nn12)Nc1cccc(F)c1 | - | - | - | - | - | -
Cc1ccc(/C=N/NC(=O)c2cccc(S(=O)(=O)Nc3cccc(Cl)c3)c2)o1 | 61 | - | - | - | - | -
COc1ccc(/C=C(/NC(=O)c2ccc(C)cc2)C(=O)NCc2ccncc2)cc1 | . | - | - | 20.8 | - | -
CCOC(=O)C(=CNc1ccccc1Cl)C(=O)OCC | - | . | - | . | - | -
Clc1cccc(Cl)c1C1Nc2cccc3cccc(c23)N1 | 56.0 | - | - | - | - | -
CC(C)C[C@H](NC(=O)OC(C)(C)C)C(=O)N[C@@H](CO)[C@H](O)[C@@H]1C[C@@H]1C(=O)N1CCCC1 | - | - | - | 45 | - | -
COc1ccc(Cl)cc1NC(=O)CN(C)C(=O)C1CCN(C(=O)Nc2ccccc2)CC1 | . | - | . | . | . | .
Brc1ccccc1OCCCCn1cnc2ccccc21 | - | - | - | - | - | -
COC(=O)C(C)N(C#N)c1nc(NC(C)C)nc(SC)n1 (stereo not given) | - | - | - | 32.0 | - | -
COC(=O)c1cccnc1NC(=S)NNC(=O)c1ccccc1 | - | - | - | - | 11.2 | -
CN(C)c1ccc(/C=C2/C(=O)N(c3ccc([N+](=O)[O-])cc3)N=C2N2CCOCC2)cc1 | 87.2 | . | - | . | - | -
O=C(O)CCC(=O)N1CN2CN(C(=O)CCC(=O)O)CC([N+](=O)[O-])(C2)C1 | - | - | - | - | - | -
SMILES | SUMO HTRF inh | T cell modulator | pCIP destab | Fh CTSL1 inh | IMP-1 inhibitor | VIM-2 inhibitor
COc1ccc2ccc3c(c2c1)N=CC1(O3)N(C)c2ccccc2C1(C)C (stereo not given) | - | - | - | - | - | -
Cc1c(C(=O)CN2CCCC(C)(C)C2)c2ccccc2n1C | - | - | - | - | - | -
Cc1ccc2occ(/C=N/NC(=O)c3ccccc3Br)c(=O)c2c1 | - | - | - | - | 5.2 | -
NC(=S)N/N=C/c1cn(-c2ccccc2)nc1-c1cccnc1 | - | - | - | 25 | - | -
CCOc1ccc(CCNC(=O)C2CC(C)=CCC2C(=O)O)cc1OCC (stereo not given) | - | - | - | - | 37.6 | -
CC(C)(C)OC(=O)N[C@H](C(=O)OC(C)(C)C)c1ccccc1 | . | - | . | . | . | .
O=C1/C(=N\S(=O)(=O)c2cccs2)C([n+]2ccccc2)=C([O-])c2ccccc21 | - | - | - | 26 | - | -
COc1cc2c(cc1NC(=O)COC(=O)CNC(=O)c1ccccc1)oc1ccccc12 | - | - | - | 24.2 | - | -
COc1ccc(NC(=S)Nc2cccc3cnccc23)cc1 | 94.0 | - | - | - | - | -
CCOc1ccc(Nc2c3ccccc3nc3ccccc23)cc1 | - | - | - | - | - | 9.6
O=C(CSS(=O)(=O)O)N1CCN(C(=O)c2ccoc2)CC1 | - | - | - | - | - | -
O=c1c2ccccc2oc2ccc(NCCCn3ccnc3)cc12 | - | - | - | - | - | 11.0
O=C(Nc1cccc([N+](=O)[O-])c1)NC1CCCCCCC1 | - | - | - | . | - | -
CCn1ncc(CN2CCN(Cc3cccc(OC)c3)C(CCO)C2)c1C (stereo not given) | - | - | - | - | - | -
Cc1onc(-c2ccccc2Cl)c1C(=O)Nc1ncn[nH]1 | - | - | - | - | - | -
CCN(CC)C(=O)C12CC3CC(CC(Br)(C3)C1)C2 | - | - | - | - | - | -
O=C(Nc1ccc(Cl)c(C(F)(F)F)c1)C1CCCN(S(=O)(=O)c2cnc[nH]2)C1 (stereo not given) | - | - | - | - | 6.6 | -
CCCc1c(C)nc(N2CCN(c3ccccc3OC)CC2)[nH]c1=O | - | - | - | - | - | -
Cc1ccc(S(=O)(=O)Nc2ccc(Cl)cn2)cc1C | - | - | - | - | - | -
Cc1cccc(-c2nnc(SCC(=O)c3ccc(O)cc3O)n2C)c1 | - | - | - | - | - | -
CCOc1ccc(/C=C2/Sc3ccc(C(=O)NCC4CCCO4)cc3N(C)C2=O)cc1OC (stereo not given) | . | - | - | - | - | 8.6
O=Cc1c[nH]c2ccc(C(=O)c3ccccc3)cc12 | - | - | - | 18.1 | - | -
O=C(NNC(=O)c1cccs1)c1ccco1 | - | - | - | - | - | -
Cc1cccc2c1c1ccc3c(c1n2C)C(=O)C=CC3=O | - | . | - | . | 5.2 | -
COc1ccc(C(=O)Nc2ccccc2C(=O)N(Cc2ccco2)C(C(N)=O)C(C)C)cc1 (stereo not given) | - | - | - | 38.0 | - | -
Cc1cccc(N2C(=O)c3cccc4c(N(C)CCO)ccc(c34)C2=O)c1 | - | - | - | - | 5.1 | -
Cc1cc(Br)ccc1-n1[nH]c(C)c(C=Nc2cccc3nsnc23)c1=O | - | - | - | - | - | -
O=C(COC(=O)c1nc(-c2ccccc2)n(-c2cccc(C(F)(F)F)c2)n1)NCc1cccs1 | - | - | - | - | - | -
COCCN(C(=O)c1sc2ccccc2c1Cl)c1c(N)n(CC(C)C)c(=O)[nH]c1=O | . | - | . | . | . | .

From PubChem
